Measured values from article PMC11184607 (ACS Pharmacology & Translational Science, 2024).
Bridge positions count the residues as written; N and C are the ends. Square brackets hold non-standard residues; d marks the D form. Peptide text beside a SMILES is read from it. * marks the point of attachment. NMe2Val = CC(C)[C@@H](C(=O)*)N(C)C; NMeI = CC[C@H](C)[C@H](NC)C(=O)O; NMeT = CN[C@H](C(=O)O)[C@@H](C)O; NMeL = CN[C@@H](CC(C)C)C(=O)O; dHiv = CC(C)[C@@H](O)C(=O)O; NMeS = CN[C@@H](CO)C(=O)O; dNMeA = CN[C@H](C)C(=O)O

Legend:
GSC line 83 = assay: GSC neurosphere viability, 72 h, line 83; type: cell-based, human; settings: read-out: EC50, GSC type 83
Hsp70 = assay: Immunoblot of Hsp70 in U87-MG cells; type: cell-based, human; settings: 1 30 nM, 2 1 μM, 24 h
Method in brief: (§1)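 U87-MG cells in MEM with 10% FBS are exposed 24 h to test compound (30 nM or 1 μM) or 0.1% DMSO. Protein-matched lysates (BCA) are run on SDS-PAGE, transferred to PVDF and detected with HRP secondary. Signals are normalized to α-tubulin and expressed relative to control. Three independent experiments; one-way ANOVA then t-test.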

Gluc-U87 cells = assay: Viability of adherent GLuc-U87 cells; type: cell-based, human; settings: 0.3–300 nM
U87-MG GBM cells = assay: Cell viability; type: cell-based, human; settings: read-out: EC50, U87-MG cells; 72 h
Method in brief: (§2)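 Cells are grown at 37 °C in 5% CO2. U87-MG and U251 are in MEM with 10% FBS, SF-268 in DMEM with 10% FBS, and SF-295 in RPMI 1640 with 10% FBS. HUVECs are pooled donors. Exposure is to the test compound (0.1 nM–1 μM) or 0.1% DMSO for 72 h. Viability is read by ATP luminescence as % of vehicle, n = 3 wells. […] comes from a logistic nonlinear fit over three independent comparisons.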

Hsp90 = assay: Immunoblot of Hsp90 in U87-MG cells; type: cell-based, human; settings: 1 30 nM, 2 1 μM, 24 h
Method in brief: as §1

[1] = tested on: WT and mutant (R66I) Sec61α HCT116 colon cancer cells; assay: Viability of WT versus Sec61α R66I mutant HCT116 cells; type: cell-based, human; settings: 72 h and 6 days (3 + 3 day exposure)
GSC 157 neurospheres = assay: Neurosphere morphology of GSC 157 by light microscopy; type: cell-based, human; settings: 100 nM, 24 h, relative to control-treated cells
Method in brief: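 Patient-derived GSC 157 cells are dissociated from tumour and expanded as neurospheres in medium with heparin 2 μg/mL, EGF 20 ng/mL and bFGF 10 ng/mL. Neurospheres receive test compound at 100 nM for 24 h. Morphology and neurosphere size are compared with control-treated cells.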

BiP = assay: Immunoblot of BiP expression; type: cell-based, human
U251 GBM cells = assay: Cell viability; type: cell-based, human; settings: read-out: EC50, U251 cells; 72 h
Method in brief: as §2

[2] = tested on: HEK293FRT cells expressing WT or mutant (R66I) Sec61α; assay: Viability of WT versus Sec61α R66I mutant HEK293 cells; type: cell-based, human; settings: 72 h or 3 + 3 day exposure
Method in brief: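 HEK293FRT cells carrying Sec61α R66I, with wild-type comparators, are grown in DMEM with 10% FBS, 6 mM L-glutamine and 1 mM pyruvate. They are exposed to increasing test compound concentrations or 0.1% DMSO for 72 h, or 3 + 3 days to avoid nutrient deprivation. ATP viability is read as % of vehicle, n = 3 wells. Logistic nonlinear fit; ≥3 independent experiments.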

[3] = tested on: UPR markers (BiP, CHOP, sXBP1, GADD34, IRE1) mRNA; assay: qPCR of ER stress; type: cell-based, human; settings: 80 nM plus thapsigargin 300 nM, 24 h
Method in brief: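 GSC neurospheres (MGG6, 83, M76, GBM8) are treated 24 h with test compound 80 nM, thapsigargin 300 nM, both together, or 0.1% DMSO. BiP, CHOP, sXBP1, GADD34 and IRE1 mRNA are measured by qPCR normalized to GAPDH and expressed as fold-change versus vehicle.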

SF-268 GBM cells = assay: Cell viability; type: cell-based, human; settings: read-out: EC50, SF-268 cells; 72 h
Method in brief: as §2

subcutaneous xenografts = settings: unmodified natural product; cited from earlier work
[4] = tested on: patient-derived GSCs (M120, MGG6, M76, GBM8, and 157); type: cell-based, human; settings: read-out: EC50, viability of 5/6 GSC lines; 72 h

## CC[C@H](C)[C@H]1C(=O)N[C@@H](C)C(=O)N(C)[C@@H](CC(C)C)C(=O)N[C@@H](Cc2ccc(OC)cc2)C(=O)N(C)[C@H](C)C(=O)O[C@H](C)[C@H](N(C)C(=O)[C@H](CC(C)C)N(C)C(=O)[C@H](COC)N(C)C(=O)[C@H](OC(=O)[C@H](C(C)C)N(C)C)C(C)C)C(=O)N(C)[C@@H](COC)C(=O)N1C [compound 1, Coibamide A] (NMe2Val-[dHiv][NMeS](Me)[NMeL][NMeT][NMeS](Me)[NMeI]A[NMeL]Y(Me)[dNMeA]; ester 4-C)
GSC line 83
  EC50: ~100 nM
Hsp70
  Hsp70 expression: upregulation
Gluc-U87 cells
  Cell viability at 18 h: no change in cell viability
U87-MG GBM cells
  EC50: 18 nM
Hsp90
  Hsp90 expression: upregulation
[1]
  Effect of Sec61α R66I mutation on cytotoxic response relative to WT HCT116 cells: mild resistance
GSC 157 neurospheres
  Change in neurosphere morphology: reduction in neurosphere size
BiP; 1 250 nM and 500 nM, 2 3 µM, 72 h
  BiP expression, GSC line 83: decrease
BiP; immunoblot, 24 h
  BiP protein expression, GSC MGG6 neurospheres and adherent U87-MG cells: downregulation
U251 GBM cells
  EC50: > 700 nM
[2]
  Response of mutant Sec61(R66I) HEK293 cells relative to WT: resistant
[3]
  Effect on thapsigargin-induced upregulation of all UPR markers, GSC line MGG6: almost completely abrogated
SF-268 GBM cells
  EC50: > 700 nM
Subcutaneous xenografts
  Safety after repeat dosing in mice bearing subcutaneous xenografts: adverse safety profile
[4]
  EC50: < 4 nM
